This note sets out measurements from ChEMBL document CHEMBL1135230, “Synthesis of Sordaricin analogues as potent antifungal agents against Candida albicans” (2002).

≈ marks a conversion by molar mass, not a printed value.

Common to all, as to assay type: functional
The test system of one experiment is Nakaseomyces glabratus. The experiment in a line: Tested in vitro for the minimum inhibitory concentration (MIC) against Candida glabrata ATCC 90030. The essentials: (§1)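 Broth MIC determined in RPMI1640 at pH 7.0, incubated at 35 °C; MIC taken as the lowest concentration giving 80% inhibition of fungal growth.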
For experiment [1], the system named is Candida albicans. The experiment in a line: Tested in vitro for the minimum inhibitory concentration (MIC) against Candida albicans SANK51486. The essentials:
as §1

Experiment [2] has as its system Candida albicans. The experiment can be described thus: Tested in vitro for the minimum inhibitory concentration (MIC) against Candida albicans TIMM3164. The method, boiled down: as §1
For experiment [3], the system named is Candida albicans. The experiment can be described thus: Tested in vitro for the minimum inhibitory concentration (MIC) against Candida albicans ATCC 24433. The method, boiled down:
as §1

The next experiment concerns Candida tropicalis. The experiment in a line: Tested in vitro for the minimum inhibitory concentration (MIC) against Candida tropicalis ATCC750. The essentials:
as §1

The test system of experiment [4] is Candida albicans. The experiment can be described thus: Tested in vitro for the minimum inhibitory concentration (MIC) against Candida albicans ATCC 64550. The essentials:
as §1

Turning to `CC(C)C1=CC2CC3(C=O)[C@@H]4CC[C@@H](C)[C@H]4CC2(CN(C)C2CCCCC2)C13C(=O)O` (stereo not given in full), the MIC in the experiment with Nakaseomyces glabratus was 8 µg/mL (≈ 18.7 µM); in the experiment with Candida albicans [1] it was 8 µg/mL (≈ 18.7 µM); in the experiment on Candida albicans [2] it was 16 µg/mL (≈ 37.4 µM); with Candida albicans [3], 8 µg/mL (≈ 18.7 µM); in the experiment on Candida tropicalis it was above 16 µg/mL; against Candida albicans [4], 16 µg/mL (≈ 37.4 µM).

With `CC(C)C1=CC2CC3(C=O)[C@@H]4CC[C@@H](C)[C@H]4CC2(COC2CCCCC2)C13C(=O)O` (stereo not given in full), the MIC was at most 0.063 µg/mL against Nakaseomyces glabratus; at most 0.063 µg/mL with Candida albicans [1]; 0.25 µg/mL (≈ 0.603 µM) against Candida albicans [2]; 0.125 µg/mL (≈ 0.302 µM) with Candida albicans [3]; 2 µg/mL (≈ 4.82 µM) against Candida tropicalis; 0.25 µg/mL (≈ 0.603 µM) against Candida albicans [4].

As to `CCC(C)n1ncn(-c2ccc(N3CCN(c4ccc(OC[C@H]5CO[C@](Cn6cncn6)(c6ccc(Cl)cc6Cl)O5)cc4)CC3)cc2)c1=O` (stereo not given in full) [ITRACONAZOLE], the MIC stood at 1 µg/mL (≈ 1.42 µM) in the experiment on Nakaseomyces glabratus; 0.031 µg/mL (≈ 0.0439 µM) against Candida albicans [1]; 0.25 µg/mL (≈ 0.354 µM) in the experiment with Candida albicans [2]; 0.125 µg/mL (≈ 0.177 µM) against Candida albicans [3]; 0.5 µg/mL (≈ 0.709 µM) in the experiment on Candida tropicalis; 1 µg/mL (≈ 1.42 µM) with Candida albicans [4].

On to `OC(Cn1cncn1)(Cn1cncn1)c1ccc(F)cc1F` [FLUCONAZOLE], for which the MIC is above 4 µg/mL with Nakaseomyces glabratus; 0.25 µg/mL (≈ 0.816 µM) in the experiment with Candida albicans [1]; above 4 µg/mL in the experiment on Candida albicans [2]; 0.5 µg/mL (≈ 1.63 µM) in the experiment with Candida albicans [3]; 0.5 µg/mL (≈ 1.63 µM) with Candida tropicalis; above 4 µg/mL in the experiment with Candida albicans [4].

For `C/C=C/C=C\C(=O)O[C@H]1[C@H](O)[C@H](OCC23C[C@@H]4[C@H](C)CC[C@H]4C4(C=O)CC2C=C(C(C)C)C34C(=O)O)O[C@H](C)[C@H]1OC` (stereo not given in full), the MIC was above 4 µg/mL against Nakaseomyces glabratus; 0.25 µg/mL (≈ 0.426 µM) against Candida albicans [1]; 0.5 µg/mL (≈ 0.852 µM) against Candida albicans [2]; 0.5 µg/mL (≈ 0.852 µM) in the experiment with Candida albicans [3]; 0.5 µg/mL (≈ 0.852 µM) in the experiment with Candida tropicalis; 0.5 µg/mL (≈ 0.852 µM) against Candida albicans [4].

Turning to `CC(C)C1=CC2CC3(C=O)[C@@H]4CC[C@@H](C)[C@H]4CC2(CSC2CCCCC2)C13C(=O)O` (stereo not given in full), the MIC in the experiment with Nakaseomyces glabratus is 0.031 µg/mL (≈ 0.072 µM); against Candida albicans [1], at most 0.016 µg/mL; in the experiment on Candida albicans [2], 0.063 µg/mL (≈ 0.146 µM); in the experiment on Candida albicans [3], 0.031 µg/mL (≈ 0.072 µM); in the experiment on Candida tropicalis, 2 µg/mL (≈ 4.64 µM); with Candida albicans [4], 0.125 µg/mL (≈ 0.29 µM).

Turning to `CC(C)C1=CC2CC3(C=O)[C@@H]4CC[C@@H](C)[C@H]4CC2(CON=C2CCCCC2)C13C(=O)O` (stereo not given in full), the MIC against Nakaseomyces glabratus was determined as 0.063 µg/mL (≈ 0.147 µM); against Candida albicans [1], 0.031 µg/mL (≈ 0.0725 µM); in the experiment with Candida albicans [2], 0.063 µg/mL (≈ 0.147 µM); in the experiment with Candida albicans [3], 0.031 µg/mL (≈ 0.0725 µM); in the experiment on Candida tropicalis, 1 µg/mL (≈ 2.34 µM); against Candida albicans [4], 0.063 µg/mL (≈ 0.147 µM).

For `CC(C)C1=CC2CC3(C=O)[C@@H]4CC[C@@H](C)[C@H]4CC2(/C=N/OC2CCCCC2)C13C(=O)O` (stereo not given in full), the MIC with Nakaseomyces glabratus was determined as 0.125 µg/mL (≈ 0.292 µM); with Candida albicans [1], 0.031 µg/mL (≈ 0.0725 µM); in the experiment on Candida albicans [2], 0.063 µg/mL (≈ 0.147 µM); in the experiment with Candida albicans [3], 0.031 µg/mL (≈ 0.0725 µM); in the experiment on Candida tropicalis it was 1 µg/mL (≈ 2.34 µM); with Candida albicans [4] it was 0.063 µg/mL (≈ 0.147 µM).

As for `CC(C)C1=CC2CC3(C=O)[C@@H]4CC[C@@H](C)[C@H]4CC2(C(=O)NC2CCCCC2)C13C(=O)O` (stereo not given in full), the MIC in the experiment on Nakaseomyces glabratus was 0.5 µg/mL (≈ 1.17 µM); against Candida albicans [1] it was above 4 µg/mL; with Candida albicans [2], above 4 µg/mL; with Candida albicans [3], above 4 µg/mL; against Candida tropicalis, above 4 µg/mL; with Candida albicans [4] it was above 4 µg/mL.

Take `CC(C)C1=CC2CC3(C=O)[C@@H]4CC[C@@H](C)[C@H]4CC2(C(=O)OC2CCCCC2)C13C(=O)O` (stereo not given in full): the minimum inhibitory concentration (MIC) in the experiment on Nakaseomyces glabratus was 0.5 µg/mL (≈ 1.17 µM); against Candida albicans [1], at most 0.125 µg/mL; in the experiment on Candida albicans [2], 0.25 µg/mL (≈ 0.583 µM); with Candida albicans [3], at most 0.125 µg/mL; in the experiment on Candida tropicalis, 4 µg/mL (≈ 9.33 µM); against Candida albicans [4], 0.5 µg/mL (≈ 1.17 µM).

The MIC is the least concentration at which growth counts as inhibited.
